Screens (PubChem BioAssay)
CHOP inhibitor = CHOP inhibition in unfolded protein response; CHO-K1 CHOP-promoter luciferase, tunicamycin-induced, 15-18 h; 3.8% of 220,000 active; AID 2732; inhibition, % at 10 µM;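 active = compounds that reduced the stress-induced luciferase reporter signal by more than about 70% of percent inhibition, limit read from the data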;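 note: 0% = tunicamycin plus vehicle and 100% = wells without tunicamycin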
L major viab = Leishmania major promastigote growth inhibition; Leishmania major promastigotes, resazurin fluorescence viability; 9% of 200,000 active; AID 1063; inhibition, % at 10 µM;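 note: promastigotes grown with compound for 44 hours at 28 °C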
PKD1 kinase inh = PKD1 (human) kinase inhibition | Q15139 | PKD1 kinase fluorescence polarization assay | inhibition, % (test concentration not listed) | 0.056% of 200,000 active
Wee1 stabilizer = human Wee1 degradation inhibition, primary screen; P30291; reporter increase, % at 5 µM; 1.2% of 220,000 active; HeLa Luc-Wee1K328M stability, luciferase luminescence; 100% = proteasome inhibitor MG132 effect; AID 1321;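 active = activation above the mean of all tested compounds plus 3 SD, set per screening run, cut at about 8.8% in these data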;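 note: cells exposed to compound for 20 h before luminescence read; 0% = DMSO alone and 100% = MG132 at 30 µM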
Arbovirus inh = arbovirus infection inhibition | arbovirus infection cell-based antiviral screen | inhibition, % at 10 µM | 0.37% of 200,000 active | AID 1251; in the data active = inhibition above about 30%
Rad51 HR inh = blocks human Rad51 in homologous recombination. hRad51 DNA strand exchange, fluorescence dequenching. inhibition, % at 10 µM. 0.085% of 200,000 active. AID 1385;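 active = inhibition above 40% at the single screening dose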;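 note: 0% = DMSO control wells and 100% = blanks with heterologous ssDNA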
Target sequence (Q06609 whole entry, looked up): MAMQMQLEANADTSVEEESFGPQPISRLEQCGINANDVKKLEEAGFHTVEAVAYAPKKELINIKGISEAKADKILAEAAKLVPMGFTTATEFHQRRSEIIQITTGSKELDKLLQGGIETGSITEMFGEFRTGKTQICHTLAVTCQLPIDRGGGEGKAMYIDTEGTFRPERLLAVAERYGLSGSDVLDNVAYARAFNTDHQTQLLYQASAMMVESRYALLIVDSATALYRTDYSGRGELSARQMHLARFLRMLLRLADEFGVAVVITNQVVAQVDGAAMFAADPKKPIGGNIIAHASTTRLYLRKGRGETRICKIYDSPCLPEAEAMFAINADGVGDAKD
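Material: hRad51 filaments on single-stranded DNA; Reagent: Donor/quencher-labelled 47-bp dsDNA substrate; Compound: 10 µM final, single point; Schedule: 37 °C 15-min filament assembly, 30-min compound preincubation, 15-min exchange; Technique: FRET fluorescence, excitation 485 nm, emission 520 nm; Benchmarks: control wells and blank wells on each plate.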
* = called active by the depositor; . = no result given. Sampled rows, rich in hits. Any-hit rate of the full collection: about 12%. Cut-off read from the data, not from the text of the source, unless noted: active = inhibition above about 50%; inactive = the rest.

SMILES | CHOP inhibitor | L major viab | PKD1 kinase inh | Wee1 stabilizer | Arbovirus inh | Rad51 HR inh
COc1cccc(/C=N/Nc2cc(-n3nc(C)cc3-c3ccccc3)ncn2)c1O | 91.9* | 67.1* | -11.9 | -1.4 | -22.0 | 7.7
COc1ccc(C2/C=C\CN(Cc3ccc(N(C)C)cc3)CC(=O)N2Cc2ccc(F)cc2)cc1 (stereo not drawn) | 11.1 | . | . | . | . | 3.3
CC(=O)Nc1ccc(NC(=O)C(Sc2ccccc2)c2ccccc2)cc1 (stereo not drawn) | 17.7 | . | . | -0.9 | . | 5.6
Cc1nc2ccccc2nc1CN1CCN(Cc2ccc(F)c(F)c2)C(CCO)C1 (stereo not drawn) | -6.1 | 4.6 | -9.5 | 0.4 | 4.7 | 7.7
Nc1nc(SCCO)[nH]c(=O)c1NC(=O)c1ccccc1F | -10.3 | -6.0 | 1.9 | -0.7 | 2.9 | 4.1
CCOC(=O)C1=C(O)C(=O)NC(c2ccccc2)=C(OCC)C1 | 94.7* | -7.1 | 3.2 | 2.1 | 2.4 | -2.6
O=c1c2ccccc2c(C=Nc2cccc(S(=O)(=O)NCc3ccco3)c2)c(O)n1-c1ccc(Cl)cn1 | 14.4 | 51.0* | -2.1 | 1.3 | -11.6 | -2.5
O=C1CN(C(=O)c2cc([N+](=O)[O-])ccc2Cl)C(c2ccc(F)cc2)c2cc(F)ccc2N1 (stereo not drawn) | -7.0 | 79.3* | -12.9 | 3.2 | 4.2 | -19.0
COc1ccc(NCc2nc3ccccc3n2CCOc2ccccc2)cc1 | 42.6 | 86.8* | 3.6 | 0.4 | -7.8 | -4.2
Cc1ccc(S(=O)(=O)CC(=O)c2cc(C)c(O)c(C)c2)cc1 | 4.1 | 4.2 | 8.0 | -2.6 | 3.9 | 12.4
CN(C)c1ccc(N=C/C=C2\N(C)c3ccccc3C2(C)C)cc1 | -31.2 | 100.7* | 1.6 | 0.0 | -15.0 | .
CN1CCN(C(=O)CCc2ccc(S(=O)(=O)NC3CCCCC3)cc2)CC1 | -9.1 | 3.8 | 1.1 | 1.1 | 4.2 | -2.9
COc1ccc(OCC(O)CNc2ccc(Br)cc2)cc1 (stereo not drawn) | 85.5* | 1.5 | 2.6 | -1.3 | 11.4 | -2.7
O=C(Cn1c(C(=O)N2CCc3ccccc3C2)cc2sccc21)c1ccccc1 | 15.4 | 60.9* | -14.6 | 2.9 | -6.5 | -0.8
CN(C)CCCN=Cc1c(O)n(Cc2ccc3c(c2)OCO3)c(=O)c2ccccc12 | 4.0 | 98.3* | -4.3 | 0.2 | -17.0 | -0.9
Cc1cc(C)c(S(=O)(=O)N2CCCOC2CNC(=O)C(=O)NCCCn2ccnc2)c(C)c1 (stereo not drawn) | 35.6 | 54.4* | -6.9 | 2.7 | 4.3 | 9.5
CCCN(CCC)S(=O)(=O)c1ccc(NC(=O)COc2ccccc2)cc1 | 37.9 | 97.9* | 2.1 | -3.0 | -2.9 | -6.9
N#Cc1c(-c2ccccc2)nc(SCC(=O)Nc2nnc(C(F)(F)F)s2)[nH]c1=O | -9.6 | -11.5 | -7.4 | 0.0 | 73.1* | 1.1
Cc1nn(-c2ccc(F)cc2)c(Cl)c1/C=N/NC(=O)c1ccc(O)cc1 | 2.6 | 11.8 | -1.7 | 1.5 | -7.8 | 12.0
O=C(/C=C/c1ccc(Br)o1)Nc1nnc(C2CC2)s1 | -20.3 | . | . | -1.0 | . | -22.8
Cc1ccc(Cn2c(=O)sc3ccccc3c2=O)cc1 | 65.3 | -6.2 | 7.9 | -1.2 | -0.9 | -2.6
CCOc1ccc(CCNC(=O)COC(=O)c2cc(OC)c(OC)c(OC)c2)cc1OCC | 7.9 | 3.2 | -1.8 | 0.2 | 5.7 | -7.6
COc1cc([N+](=O)[O-])ccc1NC(=O)CCN1C(=O)C2C3CCC(C3)C2C1=O (stereo not drawn) | 48.1 | 55.7* | -12.0 | 2.7 | -2.4 | 2.7
O=C(/C=C/c1ccc(Cl)cc1)NCc1cccs1 | 14.6 | 53.2* | 3.9 | -2.1 | -2.2 | 1.1
O=C(Cc1ccccc1)NC1(Cc2ccc(O)cc2)CCCCC1 | 10.4 | 17.8 | 4.0 | -3.9 | -6.4 | 10.0
SMILES | CHOP inhibitor | L major viab | PKD1 kinase inh | Wee1 stabilizer | Arbovirus inh | Rad51 HR inh
NCCC1CCCC(CCN)N1 (stereo not drawn) | 15.8 | . | . | . | . | .
CCN1/C(=C/c2ccc3cc(C)ccc3[n+]2CC)Sc2ccccc21 | 107.8* | 100.5* | -25.1 | -1.9 | -35.7 | -214.6
CCCC(=O)NC(c1ccc(OC)c(OC)c1)c1c(O)ccc2ccccc12 (stereo not drawn) | 25.8 | 99.7* | -4.9 | -2.1 | -0.1 | -5.2
COc1cc(-c2nnc(-c3cc(OC)c(OC)c(OC)c3)o2)cc(OC)c1OC | -23.6 | 1.1 | -0.4 | 2.7 | 6.4 | -2.0
COc1ccc(-n2c(N)c(-c3nc4ccccc4n3C)sc2=S)cc1 | 28.0 | -5.2 | 0.9 | -0.8 | -0.9 | 2.3
O=C(CCl)N1c2ccccc2OCC1c1ccccc1 (stereo not drawn) | 106.0* | 56.6* | 2.9 | -0.9 | -4.3 | 14.3
O=C(CN1CCCc2ccccc21)NC(=O)NC1CCCCC1 | 47.0 | 17.7 | -4.0 | 9.2* | -0.8 | 9.7
CC(=O)c1cc(CN2CCC(N3CCC(C(=O)NC(C)C)CC3)CC2)cs1 | 20.4 | -4.1 | -0.9 | 0.9 | -0.9 | 29.0
O=C1CC(N2CCN(Cc3ccc4c(c3)OCO4)CC2)C(=O)N1c1cccc2ccccc12 (stereo not drawn) | -14.9 | 62.4* | 1.2 | 1.5 | 8.7 | -11.4
Cc1cccc(NC(=O)CSc2nnc(CNC(=O)c3cccs3)o2)c1C | -10.0 | 17.6 | -3.6 | -0.8 | 22.0 | -3.8
Cc1ncccc1C(=O)N1CCCC(CNC(=O)C2(c3ccc(Cl)cc3)CC2)C1 (stereo not drawn) | -3.7 | -8.4 | -4.0 | 1.3 | 2.3 | 3.0
CCOC(=O)C1CCN(S(=O)(=O)c2ccc(C(C)(C)C)cc2)CC1 | 2.6 | -6.0 | -5.1 | -0.7 | 1.7 | -1.4
Cc1cc(C(=O)CSc2nc(N)cc(N)n2)c(C)n1C1CC1 | -2.6 | 9.8 | 0.9 | 1.4 | 5.2 | -21.7
CCOC(=O)c1c(C)oc2c1c(C=NCc1ccccn1)c(O)c1ccccc12 | 82.2* | 98.1* | -5.2 | 5.6 | -9.4 | .
CC(=O)c1ccc(OCCOc2ccc(C#N)cc2)cc1 | -6.8 | . | . | 4.6 | . | 9.1
COc1ccc(-c2cc(C(F)(F)F)n3ncc(C(=O)N4CCCCC4c4cccnc4)c3n2)cc1 (stereo not drawn) | 42.0 | 98.5* | 1.9 | -1.9 | -1.4 | 6.8
OCCN1CCN(Cc2cc(Cl)c3cccnc3c2O)CC1 | -36.3 | 100.4* | 2.2 | 3.6 | -29.1 | -1.6
CC(C)C(=O)NC(c1ccc([N+](=O)[O-])cc1)c1c(O)ccc2ccccc12 (stereo not drawn) | 22.1 | 97.2* | 6.7 | 0.6 | -26.8 | .
O=C(O)c1csc(N/N=C/c2ccc(Br)cc2)n1 | 2.1 | -5.1 | 7.3 | 7.1 | 46.1* | -0.9
O=C(N/N=C/c1cc(Br)ccc1O)c1cccc(N2CCCC2=O)c1 | 54.1 | 99.6* | -12.7 | -3.2 | -35.2 | 10.1
Cc1oc(-c2cccs2)nc1CN1CCN(Cc2ccc(F)c(F)c2)C(CCO)C1 (stereo not drawn) | 20.7 | 21.3 | -1.9 | 3.0 | 5.6 | .
N#CC(C#N)=C1C=CC=CN1/C(=C\c1ccco1)C(=O)c1ccc(Br)cc1 | 109.4* | 24.0 | -14.2 | -0.7 | -48.1 | -0.5
O=C(/C=C/c1ccco1)c1ccc(NC(=O)C23CC4CC(CC(C4)C2)C3)cc1 | 4.9 | 58.7* | -5.9 | -0.7 | 10.4 | -6.7
CC(C)(CC(=O)O)CC(=O)NNc1ncccc1C#N | 10.3 | . | . | -2.1 | . | -14.4
COC(=O)c1ccc(Oc2c(C)oc3c(CN4CCN(C)CC4)c(O)ccc3c2=O)cc1 | . | 99.8* | 4.7 | -2.7 | 3.4 | -22.9
O=C(NCc1ccc(Cl)cc1)c1ccc(OCC2CCCO2)cc1 (stereo not drawn) | 2.5 | 43.7 | -1.1 | -1.0 | -4.9 | 3.6
O=S(Cc1ccc(Br)cc1)Cc1nnc(SCc2c(Cl)cccc2Cl)n1-c1ccccc1 (stereo not drawn) | 69.1 | 96.0* | -1.1 | 0.2 | -17.3 | .
